Our source for the Ki and Ratio Ki values is ChEMBL document CHEMBL1145545, “Discovery of a novel A2B adenosine receptor antagonist as a clinical candidate for chronic inflammatory airway diseases” (J Med Chem, 2008).

In one assay the target is T1, Adenosine receptor A2b (Homo sapiens, UniProt P29275).
T1 sequence (P29275 whole entry): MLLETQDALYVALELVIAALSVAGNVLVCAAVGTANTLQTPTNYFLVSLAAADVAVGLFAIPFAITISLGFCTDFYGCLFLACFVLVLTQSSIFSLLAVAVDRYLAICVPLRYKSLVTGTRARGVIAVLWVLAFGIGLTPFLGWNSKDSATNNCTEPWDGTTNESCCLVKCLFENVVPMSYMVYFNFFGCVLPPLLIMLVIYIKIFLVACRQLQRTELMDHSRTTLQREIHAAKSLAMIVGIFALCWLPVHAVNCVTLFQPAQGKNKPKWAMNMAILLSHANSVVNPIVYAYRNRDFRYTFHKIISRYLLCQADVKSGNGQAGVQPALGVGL
The assay can be described thus: Displacement of [3H]ZM-241385 from human recombinant adenosine A2B receptor expressed in HEK293 cells. In kind it is cell-based. In short, it runs like this:
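Membranes from HEK293 cells stably expressing human A2B receptor; competition with 10 nM radioligand, 50 µg membrane protein, in 50 mM Tris/1 mM EDTA with 1 U/mL adenosine deaminase, 25 °C for 90 min with gentle agitation; filtration, four ice-cold Tris/MgCl2 washes. Nonspecific binding defined with 10 µM unlabelled ligand; Ki calculated.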
In general terms: Displacement assays read how much labelled ligand stays bound in the presence of the test substance.

The species entered for assay [1] is Homo sapiens. The experiment in a line: Selectivity for human recombinant adenosine A2B receptor over human recombinant adenosine A1 receptor.
Assay [2] is filed under the species Homo sapiens. The experiment in a line: Selectivity for human recombinant adenosine A2B receptor over human recombinant adenosine A2A receptor.
A further assay has as its target Adenosine receptor A2a (Homo sapiens, UniProt P29274). The assay can be described thus: Displacement of [3H]ZM-241385 from human recombinant adenosine A2A receptor expressed in HEK293 cells. In kind it is cell-based. In short, it runs like this: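 Membranes from HEK293 cells stably expressing human A2A receptor; 2 nM radioligand competed in 50 mM Tris/1 mM EDTA with 1 U/mL adenosine deaminase for 90 min at 25 °C with agitation; filtration, four ice-cold Tris/MgCl2 washes. Nonspecific binding defined with 1 µM unlabelled ligand; Ki computed.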

The target in the next assay is T2, Adenosine receptor A1 (Homo sapiens, UniProt P30542).
T2 sequence (P30542 whole entry): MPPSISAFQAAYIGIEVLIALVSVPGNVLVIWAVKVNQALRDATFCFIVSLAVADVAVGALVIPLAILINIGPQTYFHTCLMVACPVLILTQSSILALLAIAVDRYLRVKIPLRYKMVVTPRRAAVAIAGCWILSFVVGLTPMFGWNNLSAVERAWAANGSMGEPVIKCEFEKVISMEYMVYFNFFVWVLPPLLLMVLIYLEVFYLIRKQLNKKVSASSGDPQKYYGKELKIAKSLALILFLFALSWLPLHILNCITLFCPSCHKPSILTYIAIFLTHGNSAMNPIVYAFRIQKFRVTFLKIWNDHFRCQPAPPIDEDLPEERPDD
The experiment in a line: Displacement of [3H]CPX from human recombinant adenosine A1 receptor expressed in CHO cells. In kind it is cell-based. Put shortly:
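CHO cell membranes stably expressing human A1 receptor; 0.5 nM [3H]CPX competed with test compound in 50 mM Tris/1 mM EDTA plus 1 U/mL adenosine deaminase, 25 °C, 90 min, gentle agitation; filtration and four ice-cold Tris/MgCl2 washes. Nonspecific binding defined with 1 µM CPX; Ki values derived.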

A further assay addresses T3, Adenosine receptor A3 (Homo sapiens, UniProt P0DMS8).
T3 sequence (P0DMS8 whole entry): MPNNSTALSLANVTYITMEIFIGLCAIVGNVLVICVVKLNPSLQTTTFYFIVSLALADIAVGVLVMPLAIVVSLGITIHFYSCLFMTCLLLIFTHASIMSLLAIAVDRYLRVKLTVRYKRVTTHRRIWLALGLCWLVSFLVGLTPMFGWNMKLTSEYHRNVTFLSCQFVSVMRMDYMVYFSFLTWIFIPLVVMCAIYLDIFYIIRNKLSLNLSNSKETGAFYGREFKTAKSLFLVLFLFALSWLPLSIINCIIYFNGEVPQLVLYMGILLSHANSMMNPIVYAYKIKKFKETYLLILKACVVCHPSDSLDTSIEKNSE
The experiment in a line: Displacement of [125I]ABMECA from human recombinant adenosine A3 receptor expressed in CHO cells. In kind it is cell-based. Put shortly: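 Human A3 receptor stably expressed in CHO cells; membranes incubated with 0.1 nM 125I-AB-MECA and test compound in 50 mM Tris, 1 mM EDTA, 10 mM MgCl2 plus 1 U/mL adenosine deaminase, 25 °C, 90 min; filtration, four ice-cold washes. Nonspecific binding defined with 1 µM IB-MECA; Ki determined.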

Assay [3] is filed under the species Homo sapiens. The assay can be described thus: Selectivity for human recombinant adenosine A2B receptor over human recombinant adenosine A3 receptor.

By Ki is commonly meant a measure of affinity in units of concentration, obtained from inhibition or displacement.

Sequence of Adenosine receptor A2a (P29274 whole entry): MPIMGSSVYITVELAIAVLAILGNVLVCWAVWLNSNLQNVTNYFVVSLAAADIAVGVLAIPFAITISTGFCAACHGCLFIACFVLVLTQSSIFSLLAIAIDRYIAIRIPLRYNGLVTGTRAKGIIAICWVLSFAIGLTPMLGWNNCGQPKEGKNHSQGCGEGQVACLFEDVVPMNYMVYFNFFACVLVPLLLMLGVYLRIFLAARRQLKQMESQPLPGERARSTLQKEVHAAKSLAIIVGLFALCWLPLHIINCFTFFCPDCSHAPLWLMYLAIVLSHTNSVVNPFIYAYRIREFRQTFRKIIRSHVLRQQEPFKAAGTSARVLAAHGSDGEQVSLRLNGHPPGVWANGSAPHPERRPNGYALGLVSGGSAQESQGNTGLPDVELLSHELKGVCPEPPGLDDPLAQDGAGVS

Take `CCCn1c(=O)c2[nH]c(-c3cnn(Cc4ccccc4)c3)nc2n(C)c1=O`: the values for the Ki on Adenosine receptor A2b, at Adenosine receptor A2a and at Adenosine receptor A1 were 19 nM, 125 nM and 582 nM, respectively. The Ratio Ki in the assay filed under Homo sapiens [1] was determined as 30; in the assay filed under Homo sapiens [2], 6.
Turning to `CCCn1c(=O)c2[nH]c(-c3cnn(Cc4cccc(F)c4)c3)nc2n(C)c1=O`, the Ki on Adenosine receptor A2b was found to be 13 nM; at Adenosine receptor A2a, 139 nM; on Adenosine receptor A3, 95 nM; at Adenosine receptor A1, 290 nM. Moreover, the Ratio Ki in the assay filed under Homo sapiens [1] is 22; in the assay listed under Homo sapiens [2], 10; in the assay listed under Homo sapiens [3] it was 7.
As to `CC(C)Cn1c(=O)c2[nH]c(-c3cnn(Cc4cccc(F)c4)c3)nc2n(C)c1=O`, the Ki on Adenosine receptor A2b was determined as 60 nM; at Adenosine receptor A2a, 301 nM; at Adenosine receptor A3, 107 nM; at Adenosine receptor A1, 352 nM. Besides, the Ratio Ki in the assay listed under Homo sapiens [1] is 6; in the assay filed under Homo sapiens [2], 5; in the assay listed under Homo sapiens [3], 2.
For the compound `CCn1c(=O)n(CC2CC2)c(=O)c2[nH]c(-c3cn[nH]c3)nc21`, the Ki at Adenosine receptor A2b was 38 nM; on Adenosine receptor A2a it was 234 nM; at Adenosine receptor A1, 76 nM. Further, the Ratio Ki in the assay listed under Homo sapiens [1] was 2; in the assay listed under Homo sapiens [2], 6.
For `CC(C)Cn1c(=O)c2[nH]c(-c3cnn(Cc4cccc(C(F)(F)F)c4)c3)nc2n(C)c1=O`, in that order: 199 nM, 633 nM, 617 nM, 3 and 3.
On to `CCn1c(=O)n(CC2CC2)c(=O)c2[nH]c(-c3cnn(Cc4cccc(C(F)(F)F)c4)c3)nc21`, for which the Ki on Adenosine receptor A2b turned out to be 22 nM; on Adenosine receptor A2a, 272 nM; on Adenosine receptor A3, 326 nM; at Adenosine receptor A1 it was 218 nM. Also, the values for the Ratio Ki in the assay listed under Homo sapiens [1], in the assay listed under Homo sapiens [2] and in the assay listed under Homo sapiens [3] were 10, 12 and 15, respectively.
Regarding `CCn1c(=O)n(CC(C)C)c(=O)c2[nH]c(-c3cnn(Cc4cccc(C(F)(F)F)c4)c3)nc21`, the Ki on Adenosine receptor A2b worked out at 11 nM; on Adenosine receptor A2a, 1090 nM; on Adenosine receptor A3, 250 nM; at Adenosine receptor A1, 631 nM. Moreover, the Ratio Ki turned out to be 57 in the assay listed under Homo sapiens [1], 99 in the assay listed under Homo sapiens [2] and 23 in the assay listed under Homo sapiens [3].
Turning to `CCCn1c(=O)c2[nH]c(-c3cnn(Cc4nc(-c5ccc(Cl)cc5)no4)c3)nc2n(CC)c1=O`, the inhibitory constant (Ki) on Adenosine receptor A2b is 16 nM; on Adenosine receptor A2a it was 3780 nM; at Adenosine receptor A3, 413 nM; on Adenosine receptor A1, 910 nM. In addition, the Ratio Ki in the assay listed under Homo sapiens [1] is 56; in the assay listed under Homo sapiens [2] it was 236; in the assay filed under Homo sapiens [3] it was 25.
With `CCCn1c(=O)c2[nH]c(-c3cn[nH]c3)nc2n(CC)c1=O`, the Ki on Adenosine receptor A2b was 49 nM; at Adenosine receptor A2a, 496 nM; at Adenosine receptor A1, 178 nM. Moreover, the Ratio Ki turned out to be 4 in the assay filed under Homo sapiens [1] and 10 in the assay filed under Homo sapiens [2].
On to `CCn1c(=O)c2nc(-c3cnn(Cc4cccc(F)c4)c3)[nH]c2n(CC)c1=O`, for which the Ratio Ki in the assay filed under Homo sapiens [1] stood at 76; in the assay listed under Homo sapiens [2], 58; in the assay filed under Homo sapiens [3], 91.
For the compound `CCn1c(=O)n(CC2CC2)c(=O)c2[nH]c(-c3cnn(Cc4ccccc4)c3)nc21`, the values for the Ki on Adenosine receptor A2b, on Adenosine receptor A2a and on Adenosine receptor A1 were 27 nM, 181 nM and 314 nM, respectively. For the same compound, the Ratio Ki in the assay filed under Homo sapiens [1] amounted to 11; in the assay listed under Homo sapiens [2], 6.
With `CCn1c(=O)n(CC(C)C)c(=O)c2[nH]c(-c3cnn(Cc4cccc(F)c4)c3)nc21`, the Ki is 31 nM at Adenosine receptor A2b, 3850 nM at Adenosine receptor A2a, 324 nM on Adenosine receptor A3 and 1480 nM at Adenosine receptor A1. The Ratio Ki in the assay filed under Homo sapiens [1] came out at 47; in the assay listed under Homo sapiens [2], 124; in the assay listed under Homo sapiens [3], 10.
With `CC(C)Cn1c(=O)c2[nH]c(-c3cn[nH]c3)nc2n(C)c1=O`, the inhibition constant Ki on Adenosine receptor A2b is 42 nM; on Adenosine receptor A2a, 1390 nM; on Adenosine receptor A1 it was 376 nM. In addition, the Ratio Ki in the assay filed under Homo sapiens [1] was 9; in the assay listed under Homo sapiens [2], 33.
Taken in the same sequence, the figures for `CCCn1c(=O)c2[nH]c(-c3cnn(Cc4ccccn4)c3)nc2n(CC)c1=O` were 46 nM, 411 nM, 410 nM, 9 and 9.
With `CCCn1c(=O)c2[nH]c(-c3cnn(Cc4cccnc4)c3)nc2n(CC)c1=O`, the Ki worked out at 22 nM at Adenosine receptor A2b, 312 nM on Adenosine receptor A2a and 522 nM at Adenosine receptor A1. The figures for the Ratio Ki in the assay listed under Homo sapiens [1] and in the assay listed under Homo sapiens [2] were 23 and 14, respectively.
For `CCCn1c(=O)c2[nH]c(-c3cnn(Cc4cccc(C(F)(F)F)c4)c3)nc2n(CCC)c1=O`, the Ratio Ki is 12 in the assay listed under Homo sapiens [1], 28 in the assay filed under Homo sapiens [2] and 10 in the assay listed under Homo sapiens [3].
For `Cn1c(=O)c2nc(-c3cnn(Cc4cccc(C(F)(F)F)c4)c3)[nH]c2n(C)c1=O`, in that order: 992, 686 and 100.
In the case of `CCCn1c(=O)c2[nH]c(-c3cnn(Cc4noc(-c5ccc(Cl)cc5)n4)c3)nc2n(CC)c1=O`, the figures for the Ki at Adenosine receptor A2b, on Adenosine receptor A2a and on Adenosine receptor A1 were 335 nM, more than 5000 nM and more than 6000 nM, respectively. The Ratio Ki is more than 18 in the assay listed under Homo sapiens [1] and more than 15 in the assay filed under Homo sapiens [2].
For `CCCn1c(=O)c2[nH]c(-c3cnn(Cc4ccc[n+]([O-])c4)c3)nc2n(CC)c1=O`, in that order: 506 nM, 1950 nM, 1120 nM, 2 and 4.
For `CCn1c(=O)c2nc(-c3cnn(Cc4cccc(C(F)(F)F)c4)c3)[nH]c2n(CC)c1=O`, the Ratio Ki stood at 44 in the assay listed under Homo sapiens [1], 34 in the assay listed under Homo sapiens [2] and 34 in the assay listed under Homo sapiens [3].
With `Cn1c(=O)c2[nH]c(-c3cnn(Cc4cccc(F)c4)c3)nc2n(C)c1=O`, the Ratio Ki in the assay listed under Homo sapiens [1] amounted to 17; in the assay filed under Homo sapiens [2] it was 7.
`CCCn1c(=O)c2[nH]c(-c3cnn(Cc4cc(-c5ccc(Cl)cc5)on4)c3)nc2n(CC)c1=O`: the inhibitory constant (Ki) came to 42 nM on Adenosine receptor A2b, 781 nM at Adenosine receptor A2a and 200 nM at Adenosine receptor A1. Besides, the figures for the Ratio Ki in the assay listed under Homo sapiens [1] and in the assay listed under Homo sapiens [2] were 5 and 18, respectively.
As for `CCCn1c(=O)c2[nH]c(-c3cnn(Cc4cccc(F)c4)c3)nc2n(CCC)c1=O`, the Ratio Ki in the assay filed under Homo sapiens [1] was 13; in the assay listed under Homo sapiens [2] it was 17; in the assay filed under Homo sapiens [3] it was 4.
For the compound `CCCn1c(=O)c2[nH]c(-c3cnn(Cc4ccccc4)c3)nc2n(CC)c1=O`, the Ki on Adenosine receptor A2b came to 31 nM; on Adenosine receptor A2a, 261 nM; at Adenosine receptor A1, 275 nM. The results for the Ratio Ki in the assay filed under Homo sapiens [1] and in the assay listed under Homo sapiens [2] were 9 and 8, respectively.
Take `CCCCn1c(=O)c2[nH]c(-c3cnn(Cc4cccc(F)c4)c3)nc2n(C)c1=O`: the Ki amounted to 26 nM on Adenosine receptor A2b, 217 nM at Adenosine receptor A2a and 305 nM at Adenosine receptor A1. The Ratio Ki was found to be 11 in the assay listed under Homo sapiens [1] and 8 in the assay filed under Homo sapiens [2].
Turning to `CCCCn1c(=O)c2[nH]c(-c3cnn(Cc4ccccc4)c3)nc2n(C)c1=O`, the Ki on Adenosine receptor A2b was 30 nM; at Adenosine receptor A2a it was 247 nM; on Adenosine receptor A1 it was 416 nM. In addition, the Ratio Ki in the assay listed under Homo sapiens [1] is 13; in the assay listed under Homo sapiens [2] it was 8.
For `CCn1c(=O)n(CC(C)C)c(=O)c2[nH]c(-c3cn[nH]c3)nc21`, in that order: 141 nM, 1220 nM, 348 nM, 2 and 9.
For `CCn1c(=O)c2[nH]c(-c3cn[nH]c3)nc2n(C)c1=O`, the Ki on Adenosine receptor A2b stood at 120 nM.
